For 5 compounds, ILS, Survivors and LD50 results are on record in ChEMBL document CHEMBL1122917, “Vinblastin-23-oyl amino acid derivatives: chemistry, physicochemical data, toxicity, and antitumor activities against P388 and L1210 leukemias” (J Med Chem, 1985).

Data set [1] concerns Mus musculus. In words: Percent increase in life span at dose 56 mg/kg/day in 10 mice implanted with P388 leukemia cell line. It is filed as functional.
Data set [2] deals with Mus musculus. In words: Percent increase in life span at dose 58 mg/kg/day in 10 mice implanted with P388 leukemia cell line. It is filed as functional.
In data set [3] the test system is Mus musculus. Put plainly: Number of survivors of DBA2 mice on 60th day after inoculation with L1210 leukemia cell line intravenously at a dose of 55 mg/kg/day; 0/10. It is filed as functional. The note with it: route intravenous.
Data set [4] concerns Mus musculus. In words: Number of survivors on 60th day at dose 60 mg/kg/day in 10 mice implanted with P388 leukemia cell line; 3/10. It is filed as functional.
Data set [5] concerns Mus musculus. Put plainly: Percent increase in life span at dose 65 mg/kg/day in 7 mice implanted with P388 leukemia cell line for 1,8,15 schedule day in Exp-1. It is filed as functional.
Data set [6] concerns Mus musculus. In words: Number of survivors on 60th day at dose 55 mg/kg/day in 10 mice implanted with P388 leukemia cell line for 1,5,9 scheduled days; 1/10. It is filed as functional.
Data set [7] has as its system Mus musculus. Put plainly: Number of survivors on 30th day at dose 40 mg/kg/day in 10 mice implanted with P388 leukemia cell line; 5/10. It counts as functional.
The test system of data set [8] is Mus musculus. Put plainly: Number of survivors on 60th day at dose 20 mg/kg/day in 10 mice implanted with P388 leukemia cell line; 0/10. It counts as functional.
In data set [9] the test system is Mus musculus. Put plainly: Number of survivors of DBA2 mice on 60th day after inoculation with L1210 leukemia cell line intravenously at a dose of 65 mg/kg/day; 0/10. It counts as functional. The note with it: route intravenous.
Data set [10] concerns Mus musculus. In words: Number of survivors on 60th day at dose 75 mg/kg/day in 7 mice implanted with P388 leukemia cell line for 1,8,15 scheduled days in Exp-2; 2/10. It counts as functional.
Data set [11] has as its system Mus musculus. In words: Number of survivors on 60th day at dose 65 mg/kg/day in 7 mice implanted with P388 leukemia cell line for 1,8,15 scheduled days in Exp-2; 0/10. It counts as functional.
Data set [12] concerns Mus musculus. Put plainly: Percent increase in life span at dose 50 mg/kg/day in 10 mice implanted with P388 leukemia cell line. It counts as functional. The method in brief: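 Female DBA2 mice inoculated iv on day 0 with 10^4 P388 cells; single iv treatment on day 1 with drug as sulfate salt in physiological saline. Survival followed; %ILS from all deaths and survivors as (T/C × 100) − 100, maximal MST 30 days; survivors counted on days 30 and 60. Most experiments confirmed three times.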

Data set [13] concerns Mus musculus. Put plainly: Percent increase in life span at dose 55 mg/kg/day in 10 mice implanted with P388 leukemia cell line for 1,5,9 schedule days. It is filed as functional.
In data set [14] the test system is Mus musculus. In words: Percent increase in life span at dose 65 mg/kg/day in 7 mice implanted with P388 leukemia cell line for 1,8,15 schedule day in Exp-2. It counts as functional. An outline of the steps:
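Female DBA2 mice inoculated iv on day 0 with 10^5 P388 cells; iv dosing of sulfate salts in physiological saline on day 1 only or on days 1, 8 and 15. %ILS from all deaths and survivors as (T/C × 100) − 100, maximal MST 60 days; survivors scored on day 60.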

Data set [15] relates to Mus musculus. In words: Percent increase in life span of DBA2 mice after inoculation with L1210 leukemia intravenously at a dose of 10 mg/kg per day. The note with it: route intravenous. It is filed as functional.
For data set [16], the system named is Mus musculus. In words: Percent increase in life span at dose 8 mg/kg/day in 7 mice implanted with P388 leukemia cell line for 1,8,15 schedule days from Exp-1. It counts as functional.
Data set [17] deals with Mus musculus. Put plainly: Number of survivors on 60th day at dose 6 mg/kg/day in 7 mice implanted with P388 leukemia cell line for 1,8.15 scheduled days from Exp-2; 0/10. It is filed as functional.
Data set [18] concerns Mus musculus. Put plainly: Percent increase in life span at dose 6 mg/kg/day in 7 mice implanted with P388 leukemia cell line for 1,8,15 schedule days from Exp-2. It is filed as functional.
For data set [19], the system named is Mus musculus. In words: Percent increase in life span at dose 7 mg/kg/day in 9 mice implanted with P388 leukemia cell line for 1st schedule day. It is filed as functional.
The subject of data set [20] is Mus musculus. In words: Number of survivors on 60th day at dose 4 mg/kg/day in 7 mice implanted with P388 leukemia cell line for 1,8,15 acheduled days form Exp-1; 0/10. It counts as functional.
Data set [21] deals with Mus musculus. In words: Percent increase in life span of BDF1 mice after inoculation with P388 leukemia intraperitoneally at a dose of 4 mg/kg per day. The note with it: P388, ip.
The subject of data set [22] is Mus musculus. Put plainly: Number of survivors of DBA2 mice on 30th day after inoculation with L1210 leukemia cell line intraperitoneally at a dose of 4 mg/kg/day; 0/10. As to conditions: route intraperitoneal. It is filed as functional.
Data set [23] relates to Mus musculus. Put plainly: Percent increase in life span at dose 4 mg/kg/day in 7 mice implanted with P388 leukemia cell line for 1,8,15 scheduled day from Exp-2. It is filed as functional.
Data set [24] has as its system Mus musculus. In words: Number of survivors of DBA2 mice on 60th day after inoculation with L1210 leukemia cell line intravenously at a dose of 1.5 mg/kg/day; 0/10. It is filed as functional. The note with it: route intravenous.
Data set [25] has as its system Mus musculus. In words: Number of survivors of DBA2 mice on 60th day after inoculation with L1210 leukemia cell line intravenously at a dose of 3.5 mg/kg/day; 0/10. It counts as functional. The note with it: route intravenous.
The test system of data set [26] is Mus musculus. In words: Percent increase in life span of DBA2 mice after inoculation with L1210 leukemia intravenously at a dose of 6.5 mg/kg per day. It is filed as functional. As to conditions: route intravenous.
The test system of data set [27] is Mus musculus. In words: Percent increase in life span of DBA2 mice after inoculation with L1210 leukemia intravenously at a dose of 1.5 mg/kg per day. It is filed as functional. The note with it: route intravenous.
The subject of data set [28] is Mus musculus. In words: Number of survivors of DBA2 mice on 60th day after inoculation with L1210 leukemia cell line intravenously at a dose of 4.5 mg/kg/day; 0/10. It counts as functional. As to conditions: route intravenous.
For data set [29], the system named is Mus musculus. In words: Number of survivors on 60th day at dose 1.5 mg/kg/day in 10 mice implanted with P388 leukemia cell line; 0/10. It counts as functional.
Data set [30] deals with Mus musculus. Put plainly: Number of survivors of DBA2 mice on 60th day after inoculation with L1210 leukemia cell line intraperitoneally at a dose of 0.22 mg/kg/day; 0/10. It counts as functional. As to conditions: route intraperitoneal.
Data set [31] deals with Mus musculus. In words: Percent increase in life span of DBA2 mice after inoculation with L1210 leukemia intravenously at a dose of 2 mg/kg per day. It counts as functional. The note with it: route intravenous.
For data set [32], the system named is Mus musculus. In words: Number of survivors of DBA2 mice on 30th day after inoculation with L1210 leukemia cell line intravenously at a dose of 1.5 mg/kg/day; 0/10. It is filed as functional. As to conditions: route intravenous.
Data set [33] has as its system Mus musculus. In words: Percent increase in life span at dose 0.5 mg/kg/day in 10 mice implanted with P388 leukemia cell line. It is filed as functional.
The subject of data set [34] is Mus musculus. Put plainly: Percent increase in life span of BDF1 mice after inoculation with P388 leukemia intraperitoneally at a dose of 2.7 mg/kg per day. As to conditions: P388, ip.
The test system of data set [35] is Mus musculus. In words: Number of survivors of DBA2 mice on 60th day after inoculation with L1210 leukemia cell line intraperitoneally at a dose of 2.5 mg/kg/day; 0/10. The note with it: route intraperitoneal. It counts as functional.
Data set [36] has as its system Mus musculus. Put plainly: Number of survivors on 60th day at dose 2.5 mg/kg/day in 10 mice implanted with P388 leukemia cell line for 1st scheduled day; 0/10. It counts as functional.
A short description of data set [37]: Acute iv toxicity against Swiss strain of 100 mice after 8 doses of injection. It counts as organism-based. The note with it: mouse, in vivo.
Data set [38] concerns Mus musculus. In words: Number of survivors on 60th day at dose 2.5 mg/kg/day in 7 mice implanted with P388 leukemia cell line for 1,8,15 scheduled days from Exp-2; 0/11. It is filed as functional.

Values joined by “and” are separate entries in the source; they are usually repeats but may differ in a detail not shown here. Equal entries are not always repeated. Bounds are passed on as bounds.

Turning to `CCOC(=O)[C@H](Cc1c[nH]c2ccccc12)NC(=O)[C@@]1(O)[C@H](O)[C@]2(CC)C=CCN3CC[C@@]4(c5cc([C@@]6(C(=O)OC)C[C@H]7C[N@](CCc8c6[nH]c6ccccc86)C[C@](O)(CC)C7)c(OC)cc5N(C)[C@@]14C)[C@@H]32`, the ILS at 56 mg/kg/day in data set [1] amounted to 113%. For the same compound, in [2], the ILS at 58 mg/kg/day is 122%. Further, the Survivors amounted to 0 in data set [3]; 3 in data set [4]; 1 in [6]; 5 in [7]; 0 in [8]; 0 in [9]. Moreover, the Survivors in [10] stood at 2; in data set [11] it was 0. Moreover, in [5], the ILS at 65 mg/kg/day is 88%. The ILS at 50 mg/kg/day in [12] was greater than 161%. Besides, the ILS at 55 mg/kg/day in [13] is greater than 426%. In data set [14], the ILS was 40% and 108%.
Take `CCOC(=O)[C@@H](NC(=O)[C@@]1(O)[C@H](O)[C@]2(CC)C=CCN3CC[C@@]4(c5cc([C@@]6(C(=O)OC)C[C@H]7C[N@](CCc8c6[nH]c6ccccc86)C[C@](O)(CC)C7)c(OC)cc5N(C)[C@@]14C)[C@@H]32)[C@@H](C)CC`: the ILS at 10 mg/kg/day in data set [15] is 27%. Besides, the ILS at 8 mg/kg/day in data set [16] is 119%. In addition, the Survivors in data set [17] worked out at 0. For the same compound, in data set [18], the ILS at 6 mg/kg/day worked out at 200%. Moreover, the ILS at 7 mg/kg/day in data set [19] was 37%.
Turning to `CC[C@]1(O)C[C@@H]2CN(CCc3c([nH]c4ccccc34)[C@@](C(=O)OC)(c3cc4c(cc3OC)N(C)[C@H]3[C@@](O)(C(=O)OC)[C@H](OC(C)=O)[C@]5(CC)C=CCN6CC[C@]43[C@@H]65)C2)C1` [VINBLASTINE], the Survivors in data set [20] and in data set [22] was 0 each time. Moreover, the ILS at 4 mg/kg/day was 0% in data set [21] and 35% in [23].
Take `CC[C@]1(O)C[C@H]2CN(CCc3c([nH]c4ccccc34)[C@@](C(=O)OC)(c3cc4c(cc3OC)N(C=O)[C@H]3[C@@](O)(C(=O)OC)[C@H](OC(C)=O)[C@]5(CC)C=CCN6CC[C@]43[C@@H]65)C2)C1` [VINCRISTINE]: the Survivors in data set [24], in data set [25], in data set [28], in data set [29], in data set [30] and in data set [32] was 0 throughout. The ILS at 6.5 mg/kg/day in data set [26] is -37%. Moreover, in [27], the ILS at 1.5 mg/kg/day was 12%. In data set [31], the ILS at 2 mg/kg/day stood at 16%. In addition, the ILS at 0.5 mg/kg/day in data set [33] was 4%. Also, in data set [34], the ILS at 2.7 mg/kg/day turned out to be 64%.
With `CC[C@]1(O)C[C@@H]2CN(CCc3c([nH]c4ccccc34)[C@@](C(=O)OC)(c3cc4c(cc3OC)N(C)[C@H]3[C@@](O)(C(N)=O)[C@H](O)[C@]5(CC)C=CCN6CC[C@]43[C@@H]65)C2)C1` [VINDESINE], the Survivors in data set [35], in [36] and in [38] was 0 each time. In data set [37], the LD50 came to 13.8 mg/kg.
